Data taken from ChEMBL document CHEMBL4414551, “Design, Synthesis, and Biological Evaluation of Substituted 4,6-Dihydrospiro[[1,2,3]triazolo[4,5-b]pyridine-7,3'-indoline]-2',5(3H)-dione Analogues as Potent NS4B Inhibitors for the Treatment of Dengue Virus Infection” (J Med Chem, 2019).

Assays:
[1] = Cytotoxicity in human HuH7 replicon cells infected with Dengue virus 2 NGC assessed as reduction in cell viability incubated for 48 hrs by Cell-titer-Glo reagent based assay; parameters: species or system Huh-7
Summary of the method: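 Huh7 cells or Huh7 replicon cells plated, then held at 37 °C with 5% CO₂ overnight. Exposed to 2-fold serial compound dilutions for 48 h, in duplicate. Viability read with CellTiter-Glo and normalized to 0.45% DMSO wells set at 100%. CC50 from four-parameter logistic fit.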

dengue virus type 4 = experiment: Antiviral activity against Dengue virus 4 D4MY01-22713 infected in human HuH7 replicon cells expressing Renilla luciferase and neomycin-resistance genes assessed as reduction in viral replication incubated for 48 hrs by luciferase reporter replicon-based assay; type: functional, organism-based; details: D4MY01-22713, Huh-7, 48 h
Summary of the method: (§1)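 Huh7 cells stably carrying a Renilla luciferase/neomycin-resistance replicon (DENV-1 WestPac, DENV-2 NGC, DENV-3 D3MY05-34640 or DENV-4 D4MY01-22713). Cells seeded at 10k per well and incubated overnight at 37 °C, 5% CO2. Then exposed to 2-fold serial compound dilutions for 48 h, in duplicate. Luciferase read with a live-cell substrate. EC50 from four-parameter logistic fit.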

dengue virus type 3 = experiment: Antiviral activity against Dengue virus 3 D3MY05-34640 infected in human HuH7 replicon cells expressing Renilla luciferase and neomycin-resistance genes assessed as reduction in viral replication incubated for 48 hrs by luciferase reporter replicon-based assay; type: functional, organism-based; details: D3MY05-34640, Huh-7, 48 h; summary of the method: as §1
dengue virus type 2 = experiment: Antiviral activity against Dengue virus 2 NGC infected in human HuH7 replicon cells expressing Renilla luciferase and neomycin-resistance genes assessed as reduction in viral replication incubated for 48 hrs by luciferase reporter replicon-based assay; type: functional, organism-based; details: Huh-7, 48 h; summary of the method: as §1
dengue virus type 1 = experiment: Antiviral activity against Dengue virus 1 WestPac infected in human HuH7 replicon cells expressing Renilla luciferase and neomycin-resistance genes assessed as reduction in viral replication incubated for 48 hrs by luciferase reporter replicon-based assay; type: functional, organism-based; details: Huh-7, 48 h; summary of the method: as §1

Compound | CC50 at 48 h [1] [nM] | EC50 (dengue virus type 4) [nM] | EC50 (dengue virus type 3) [nM] | EC50 (dengue virus type 2) [nM] | EC50 (dengue virus type 1) [nM]
C[C@@H](c1ccc(Cl)cc1)n1nnc2c1NC(=O)C[C@]21C(=O)N(Cc2ccc(Cl)c(F)c2)c2ccc(Cl)cc21 | > 10000 | 5100 | 290 | 4000 | 1500
C[C@@H](c1ccc(Cl)cc1)n1nnc2c1NC(=O)C[C@]21C(=O)N(CCF)c2ccc(Cl)cc21 | > 10000 | > 5000 | 9 | 38 | > 5000
CCN1C(=O)[C@]2(CC(=O)Nc3c2nnn3[C@@H](C)c2ccc(Cl)cc2)c2cc(Cl)ccc21 | > 10000 | > 5000 | 6 | 24 | 2500
C[C@@H](c1ccc(Cl)cc1)n1nnc2c1NC(=O)C[C@]21C(=O)N(CCCCCCCCCCN(C)C)c2ccc(Cl)cc21 | > 10000 | 3500 | 98 | 3500 | 2700
COC(=O)CN1C(=O)[C@]2(CC(=O)Nc3c2nnn3[C@@H](C)c2ccc(Cl)cc2)c2cc(Cl)ccc21 | > 10000 | > 5000 | 11 | 77 | > 5000
CC(C)CN1C(=O)[C@]2(CC(=O)Nc3c2nnn3[C@@H](C)c2ccc(Cl)cc2)c2cc(Cl)ccc21 | > 10000 | > 5000 | 20 | 150 | 1300
CC#CCN1C(=O)[C@]2(CC(=O)Nc3c2nnn3[C@@H](C)c2ccc(Cl)cc2)c2cc(Cl)ccc21 | > 10000 | > 5000 | 20 | 63 | > 5000
C[C@@H](c1ccc(Cl)cc1)n1nnc2c1NC(=O)C[C@]21C(=O)N(CCCCN(C)C)c2ccc(Cl)cc21 | > 10000 | > 5000 | 38 | 190 | > 5000
C[C@@H](c1ccc(Cl)cc1)n1nnc2c1NC(=O)C[C@]21C(=O)N(CCN2CCCCC2)c2ccc(Cl)cc21 | > 10000 | > 5000 | 5 | 74 | > 5000
C[C@@H](c1ccc(Cl)cc1)n1nnc2c1NC(=O)C[C@]21C(=O)N(CCc2ccccc2)c2ccc(Cl)cc21 | > 10000 | > 5000 | 190 | 600 | 1100
C[C@@H](c1ccc(Cl)cc1)n1nnc2c1NC(=O)C[C@]21C(=O)N(Cc2ccc(F)cc2)c2ccc(Cl)cc21 | > 10000 | 10000 | 48 | 160 | 5000
CCOC(CN1C(=O)[C@]2(CC(=O)Nc3c2nnn3[C@@H](C)c2ccc(Cl)cc2)c2cc(Cl)ccc21)OCC | > 10000 | > 5000 | 76 | 290 | > 5000
C[C@@H](c1ccc(Cl)cc1)n1nnc2c1NC(=O)C[C@]21C(=O)N(Cc2ccc(Cl)cc2)c2ccc(Cl)cc21 | > 10000 | 6500 | 200 | 3300 | 2200
C[C@@H](c1ccc(Cl)cc1)n1nnc2c1NC(=O)C[C@]21C(=O)N(CCO)c2ccc(Cl)cc21 | > 10000 | > 5000 | 10 | 37 | > 5000
COCCCN1C(=O)C[C@]2(C(=O)Nc3ccc(Cl)cc32)c2nnn([C@@H](C)c3ccc(Cl)cc3)c21 | > 10000 | > 10000 | 910 | 8700 | > 10000
Cc1ccc(CN2C(=O)[C@]3(CC(=O)Nc4c3nnn4[C@@H](C)c3ccc(Cl)cc3)c3cc(Cl)ccc32)cn1 | > 10000 | > 5000 | 11 | 150 | > 5000
C[C@@H](c1ccc(Cl)cc1)n1nnc2c1NC(=O)C[C@]21C(=O)N(Cc2ccc(Cl)nc2)c2ccc(Cl)cc21 | > 10000 | > 5000 | 6 | 78 | > 5000
C[C@@H](c1ccc(Cl)cc1)n1nnc2c1NC(=O)C[C@]21C(=O)N(CCCCN2CCCCC2)c2ccc(Cl)cc21 | > 10000 | > 5000 | 78 | 350 | > 5000
COCCCN1C(=O)[C@]2(CC(=O)Nc3c2nnn3[C@@H](C)c2ccc(Cl)cc2)c2cc(Cl)ccc21 | > 10000 | > 5000 | 9 | 40 | > 5000
CCCCN1C(=O)[C@]2(CC(=O)Nc3c2nnn3[C@@H](C)c2ccc(Cl)cc2)c2cc(Cl)ccc21 | > 10000 | > 5000 | 18 | 75 | 1300

Compound | CC50 at 48 h [1] [nM] | EC50 (dengue virus type 4) [nM] | EC50 (dengue virus type 3) [nM] | EC50 (dengue virus type 2) [nM] | EC50 (dengue virus type 1) [nM]
C[C@@H](c1ccc(Cl)cc1)n1nnc2c1N(C)C(=O)C(C)(C)[C@]21C(=O)N(C)c2ccc(Cl)cc21 | > 10000 | > 5000 | > 5000 | > 5000 | > 5000
C[C@@H](c1ccc(Cl)cc1)n1nnc2c1NC(=O)C[C@]21C(=O)N(CCN(C)CCS(C)(=O)=O)c2ccc(Cl)cc21 | > 10000 | > 5000 | 18 | 77 | > 5000
C[C@@H](c1ccc(Cl)cc1)n1nnc2c1NC(=O)C[C@]21C(=O)N(CCCN2CCOCC2)c2ccc(Cl)cc21 | > 10000 | > 5000 | 5 | 76 | > 5000
CC(C)N1C(=O)C[C@]2(C(=O)Nc3ccc(Cl)cc32)c2nnn([C@@H](C)c3ccc(Cl)cc3)c21 | > 10000 | 4400 | 310 | 860 | 2100
C[C@@H](c1ccc(Cl)cc1)n1nnc2c1NC(=O)C[C@]21C(=O)N(CCCCCCBr)c2ccc(Cl)cc21 | > 10000 | – | – | 3000 | –
C[C@@H](c1ccc(Cl)cc1)n1nnc2c1NC(=O)C[C@]21C(=O)N(Cc2cc(C(C)(C)C)cc(C(C)(C)C)c2)c2ccc(Cl)cc21 | > 10000 | 4900 | 5900 | > 10000 | 4600
C[C@@H](c1ccc(Cl)cc1)n1nnc2c1NC(=O)C[C@]21C(=O)N(CCC(C)(C)C)c2ccc(Cl)cc21 | > 10000 | 3900 | 82 | 870 | 1100
CNCCN1C(=O)[C@]2(CC(=O)Nc3c2nnn3[C@@H](C)c2ccc(Cl)cc2)c2cc(Cl)ccc21 | > 10000 | > 5000 | 22 | 120 | > 5000
C[C@@H](c1ccc(Cl)cc1)n1nnc2c1NC(=O)C[C@]21C(=O)N(CCCN(C)C)c2ccc(Cl)cc21 | > 10000 | > 5000 | 1 | 25 | > 5000
CC(C)N1C(=O)[C@]2(CC(=O)Nc3c2nnn3[C@@H](C)c2ccc(Cl)cc2)c2cc(Cl)ccc21 | > 10000 | > 5000 | 9 | 23 | 5700
COCOCCN1C(=O)[C@]2(CC(=O)Nc3c2nnn3[C@@H](C)c2ccc(Cl)cc2)c2cc(Cl)ccc21 | > 10000 | > 5000 | 19 | 92 | > 5000
C[C@@H](c1ccc(Cl)cc1)n1nnc2c1NC(=O)C[C@]21C(=O)Nc2ccc(Cl)cc21 | > 10000 | > 5000 | 10 | 39 | > 5000
CCCCCCN1C(=O)[C@]2(CC(=O)Nc3c2nnn3[C@@H](C)c2ccc(Cl)cc2)c2cc(Cl)ccc21 | > 10000 | > 5000 | 140 | 810 | 830
COC(=O)CN1C(=O)C[C@]2(C(=O)Nc3ccc(Cl)cc32)c2nnn([C@@H](C)c3ccc(Cl)cc3)c21 | > 10000 | > 10000 | 2700 | > 10000 | > 10000
C[C@@H](c1ccc(Cl)cc1)n1nnc2c1NC(=O)C[C@]21C(=O)N(Cc2cccc(F)c2)c2ccc(Cl)cc21 | > 10000 | > 5000 | 51 | 290 | 10000
CCCCCCCCCCN1C(=O)[C@]2(CC(=O)Nc3c2nnn3[C@@H](C)c2ccc(Cl)cc2)c2cc(Cl)ccc21 | > 10000 | 7300 | 1200 | > 10000 | 3400
C=CCN1C(=O)[C@]2(CC(=O)Nc3c2nnn3[C@@H](C)c2ccc(Cl)cc2)c2cc(Cl)ccc21 | > 10000 | > 5000 | 5 | 38 | 2100
C[C@@H](c1ccc(Cl)cc1)n1nnc2c1NC(=O)C[C@]21C(=O)N(CCCCCCCCBr)c2ccc(Cl)cc21 | > 10000 | – | – | > 5000 | –
C[C@@H](c1ccc(Cl)cc1)n1nnc2c1NC(=O)C[C@]21C(=O)N(CC(=O)O)c2ccc(Cl)cc21 | > 10000 | – | – | 2400 | –
